PDI turbidity – inhibitors of human protein disulfide isomerase; AID 588391; inhibition, % at 10 µM; hit rate 0.052% among 350,000; PDI insulin aggregation turbidity, A650, 90 min; P07237;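 active = mean inhibition across replicates of 30% or more, whatever share of single replicates reach that level; inconclusive = mean inhibition below 30% while every single replicate reaches 30%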
DENV2 CPE rescue – protects cells from dengue virus 2 cytopathic effect. DENV2-infected cells, cytopathic effect rescue, plate reader. CPE inhibition, % at 9.99 µM. hit rate 1.7% among 350,000; in the data active = CPE inhibition above about 20%, passing the limit was not always enough; inconclusive = no clear call, values can overlap the other calls; tested in BHK-21 cells;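 also: 0% = median of neutral control wells and 100% = median of positive control wells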
Cneo AK release – causes C. neoformans cell lysis | lysis activity, % at 15 µM | hit rate 0.2% among 360,000 | adenylate kinase release luminescence, 4 h; normalised: neutral wells 0, clomiphene wells 100;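 active = mean lysis activity across replicates of at least 80%, whatever share of replicates individually reach that level; inactive = mean lysis activity below 80%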
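Test system: log-phase Cryptococcus neoformans yeast cells. Input: 5 × 10^6 yeast cells/mL. Medium: fresh YPD growth medium. Doses: single dose. Incubation: static 4 h at 37 °C with compound, 1 h detection. Measured by: luminescent adenylate kinase detection reagent. Read-out: signal increase indicating cell lysis. Benchmarks: Clomiphene.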
ERp5 inh – blocks human ERp5 reductase activity on insulin. inhibition, % at 9.99 µM. hit rate 0.05% among 350,000. ERp5 insulin aggregation, absorbance 650 nm, 90 min. AID 651711. Q15084;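 active = mean replicate inhibition above about 25%, with every replicate also reaching it, limit read from the data, passing the limit was not always enough; inconclusive = only one of those two criteria met; inactive = neither criterion met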
Target sequence (Q15084 whole entry, looked up): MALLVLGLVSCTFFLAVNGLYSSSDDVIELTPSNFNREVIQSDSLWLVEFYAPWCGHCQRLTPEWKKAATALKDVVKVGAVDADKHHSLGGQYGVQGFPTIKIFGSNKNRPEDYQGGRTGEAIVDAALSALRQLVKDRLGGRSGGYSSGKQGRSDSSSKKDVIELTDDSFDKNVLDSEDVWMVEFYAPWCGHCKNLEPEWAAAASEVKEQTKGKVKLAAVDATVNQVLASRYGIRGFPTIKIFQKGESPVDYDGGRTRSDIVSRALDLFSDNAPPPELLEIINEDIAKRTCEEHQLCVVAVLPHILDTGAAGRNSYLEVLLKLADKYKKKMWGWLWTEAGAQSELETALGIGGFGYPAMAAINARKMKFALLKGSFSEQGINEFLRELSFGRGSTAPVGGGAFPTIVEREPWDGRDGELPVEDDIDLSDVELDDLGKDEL
C2C12 statin – protects C2C12 myotubes from simvastatin toxicity | AID 602340 | rescue of ATP level, % at 7.49 µM | ATP luminescence, 48 h; scaled: DMSO 0, geranylgeraniol control 100 | hit rate 0.78% among 330,000;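 active = mean ATP rescue above about 67%, or every replicate alone reaching that limit, limit read from the data, passing the limit was not always enough; inconclusive = no clear call, values can overlap the other calls; inactive = mean under the limit and some replicate under it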;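 also: myotubes were challenged with 10 µM simvastatin during compound exposure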
CFTR F508del cor – correctors of CFTR F508del function in bronchial epithelial cells | CFBE cells, YFP halide quenching; stimulated with forskolin plus potentiator P3; % fluorescence drop versus neutral controls | hit rate 0.36% among 350,000 | activity (quench increase), % at 7.58 µM;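 active = mean added fluorescence quench of at least 8% versus neutral control, with both replicates also reaching 8%; inconclusive = only one of the mean or replicate conditions met; inactive = mean below 8% and not both replicates reaching 8%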;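 also: cells transiently co-express mutant CFTR-F508del with the halide-sensitive YFP; corrector assay measuring rescue of mutant channel to the surface after 24 h compound exposure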
Active calls of the source: *; ? = inconclusive; / = not tested or not shown. Most compounds without a hit are left out; they make up all but 2.3% or so of the library.

SMILES	PDI turbidity	DENV2 CPE rescue	Cneo AK release	ERp5 inh	C2C12 statin	CFTR F508del cor
C[C@H](CO)N1C[C@H](C)[C@@H](CN(C)Cc2ccc(-c3ccccc3)cc2)Oc2c(NC(=O)c3ccncc3)cccc2C1=O	13	-3	0	4	-9	0
C[C@@H]1CN([C@H](C)CO)C(=O)c2cccc(NC(=O)Nc3ccccc3)c2O[C@@H]1CN(C)Cc1ccc(C(=O)O)cc1	/	16	-1	0	-7	2
Cc1ccc(Cl)cc1NS(=O)(=O)c1c(C)[nH]c(=O)[nH]c1=O	9	/	0	/	-2	/
C[C@H]1CN([C@@H](C)CO)C(=O)c2cc(NC(=O)CCC(F)(F)F)ccc2O[C@@H]1CN(C)S(C)(=O)=O	/	21*	6	5	-15	2
O=C(C[C@H]1CC[C@H]2[C@@H](COC[C@@H](O)CN2S(=O)(=O)c2ccc(Oc3ccccc3)cc2)O1)NC1CCC1	/	1	86*	0	6	2
CCCNC(=O)N1C[C@@H](C)[C@@H](OC)CN(C)C(=O)c2ccc(NC(=O)C3CCC3)cc2OC[C@H]1C	/	-3	0	1	-2	-1
C[C@@H]1CN([C@@H](C)CO)C(=O)c2cc(NC(=O)Nc3cccc4ccccc34)ccc2O[C@@H](C)CCCCO[C@@H]1CN(C)S(=O)(=O)c1cccs1	/	-7	2	/	39	3
Cc1noc(C)c1NC(=O)NCC[C@H]1CC[C@H](NC(=O)c2ccccc2)[C@H](CO)O1	/	6	0	-2	4	3
CN(C)CC#Cc1ccc([C@@H]2[C@@H](CO)N3C(=O)CN(C(=O)Cc4ccccc4)C[C@H]23)cc1	/	9	/	-2	/	-1
CN1C(=O)c2cc(NS(=O)(=O)c3cccc(F)c3)ccc2OC[C@@H]2O[C@@H](CC(=O)O)CC[C@H]21	/	-5	97*	-2	-6	4
CC1CC(C)CN(C(=O)/C=C/c2ccc(S(=O)(=O)N3CCOCC3)cc2)C1 (stereo not given)	-11	-3	0	-1	8	8.4*
C[C@H](CO)N1C[C@H](C)[C@@H](CN(C)S(=O)(=O)c2cn(C)cn2)Oc2ncc(C3=CCCC3)cc2C1=O	/	23*	2	1	-7	1
O=C(C[C@@H]1C[C@@H]2c3cc(NC(=O)NC4CCCC4)ccc3O[C@@H]2[C@H](CO)O1)NCCN1CCCCC1	/	-3	1	-3	0	-1
CN1C(=O)c2ccc(N(C)C)cc2C1=O	4	/	0	/	109*	/
C=CCN1C(=O)/C(=C/C=C2/N(CC)c3ccc(S(=O)(=O)N(C)C)cc3N2CC)SC1=S	5	-15	/	3	/	11*
O=C(NCc1ccc(F)cc1)[C@H]1[C@H](CO)[C@H]2Cn3c(cccc3=O)[C@H]2N1CC1CC1	/	-1	-2	6	3	1
CN1c2ccc(-c3ccccc3)cc2[C@@H]2[C@@H](CCN2S(=O)(=O)c2ccccc2F)[C@@H]1CO	/	68*	4	2	-29	-3
CO[C@H]1CN(C)C(=O)c2ccc(NC(C)=O)cc2OC[C@@H](C)N(C(=O)c2cnccn2)C[C@H]1C	/	/	/	/	3	1
CCCC#Cc1ccc([C@H]2[C@H](CO)N3CCCCN(S(=O)(=O)c4ccccc4F)C[C@@H]23)cc1	/	11	0	2	-13	-1
COc1cc(C)c(Cl)cc1S(=O)(=O)NCCN1CCOCC1	4	/	3	/	123*	/
Cc1ccc(-c2nnc(-c3ccccc3)c(-c3ccccc3)n2)cc1	2	-7	1	6	/	/
CCNC(=O)C[C@@H]1CC[C@H]2[C@@H](COC[C@H](O)CN2C(=O)CC)O1	/	48*	-4	-3	-4	-2
O=C(O)CSc1ncccc1C(=O)O	-10	46*	/	-7	/	0
CC(C)CC#Cc1ccc2c(c1)O[C@@H](CN(C)C(=O)c1cnccn1)[C@@H](C)CN([C@@H](C)CO)S2(=O)=O	/	36*	-4	1	17	0
CCCCNC(=O)C1C(c2ccccc2)=Nc2ccccc2N1C(=O)c1ccc(C(F)(F)F)cc1 (stereo not given)	/	-14	/	2	/	1
SMILES	PDI turbidity	DENV2 CPE rescue	Cneo AK release	ERp5 inh	C2C12 statin	CFTR F508del cor
CN1C(=O)c2cc(NS(C)(=O)=O)ccc2OC[C@@H]2O[C@@H](CC(=O)O)CC[C@H]21	/	-11	83*	-1	-92	2
COc1cc(C)ccc1OCCCOc1c(Cl)cccc1Cl	-2	-2	-2	1	/	/
C[C@@H]1CN([C@@H](C)CO)C(=O)Cc2cc(NC(=O)C3CC3)ccc2O[C@H]1CN(C)S(=O)(=O)c1ccccc1	/	34*	-1	-3	6	-1
COCOc1cccc(CN2CCC(C)(Oc3cccc(C#N)c3)C2)c1 (stereo not given)	-3	-1	2	3	-15	8.7*
COc1ccc2c3c([nH]c2c1)[C@H](CO)N(C(=O)C1CCOCC1)CC31CCN(S(C)(=O)=O)CC1	/	35*	/	-7	/	1
COc1cccc(S(=O)(=O)Nc2ccc3c(c2)[C@@H]2C[C@@H](CC(=O)N(C)C)O[C@@H](CO)[C@@H]2O3)c1	/	1	26	-2	2	3
CC1CC(C)CN(C(=O)COC(=O)c2ccc(Cl)nc2)C1 (stereo not given)	-12	1	-1	0	-4	0
COCC(=O)Nc1ccc2c(c1)OC[C@H](C)N(Cc1cccc(F)c1)C[C@@H](C)[C@H](OC)CN(C)C2=O	/	-9	/	1	/	0
O=C(Nc1ccc(F)cc1)N1CC(=O)N2[C@@H](CO)[C@H](c3ccc(C#Cc4cccnc4)cc3)[C@@H]2C1	/	-4	/	3	/	0
COCC(=O)Nc1ccc2c(c1)OC[C@H](C)N(C(=O)c1cccnc1)C[C@@H](C)[C@@H](OC)CN(C)C2=O	/	-10	-2	2	10	2
C#CCOCCOCCOCCNc1nc(N2CCN(C(=O)[C@H](CCCCN)n3cc(CC(C)O)nn3)CC2)nc(N2CCN(C(=O)[C@H](Cc3ccc(O)cc3)n3cc(CCO)nn3)CC2)n1 (stereo not given in full)	14	-5	-1	-1	7	3
CC(C)COc1ccc(CNC(=S)NCc2ccccc2)cc1	-34	/	182*	/	-7	/
COc1ccc2ccccc2c1CNC(C)c1ccccc1 (stereo not given)	16	36*	8	2	-2	1
COc1ccccc1NC(=O)N1CC(=O)N2[C@H](C1)[C@H](c1ccc(C#Cc3ccc(F)cc3)cc1)[C@@H]2CO	/	5	/	8	/	6
CO[C@@H]1CN(C)C(=O)c2ccc(NS(=O)(=O)CC(F)(F)F)cc2OC[C@@H](C)NC[C@@H]1C	/	-8	-1	-1	-11	1
C[C@H]1CCCCO[C@H](CN(C)Cc2ccncc2)[C@@H](C)CN([C@@H](C)CO)C(=O)c2cc(NC(=O)NC3CCCCC3)ccc2O1	/	-11	-3	-2	-1	0
C[C@@H]1CCCCO[C@H](CN(C)CC2CC2)[C@H](C)CN([C@@H](C)CO)C(=O)c2cc(NC(=O)Nc3ccc4c(c3)OCO4)ccc2O1	/	8	-3	0	/	-3
CCOc1ccc(NC(=O)c2cc(OC)nc3ccccc23)cc1	1	1	/	5	/	11*
